The source made the active and inactive calls.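 Rule for the calls, unless noted: active = mean duplicate potentiation above the buffer control mean plus 5 SD of buffer wells; inactive = the rest.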
Each molecule was assayed against Potassium voltage-gated channel subfamily KQT member 2 (Rattus norvegicus) (UniProt O88943) (assay: KCNQ2 thallium flux enhancement – KCNQ2-CHO-K1 cells, selectivity assay for KCNQ1 potentiator project (AID 493009;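 note: assay conditions were tuned for KCNQ1 rather than KCNQ2 modulators; signal is max minus min fluorescence divided by baseline after thallium stimulus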)). Settings: FluxOR thallium flux fluorescence, at 10 µM; hits give high values, scaled: buffer 0, activator control 100.
Sequence of Potassium voltage-gated channel subfamily KQT member 2 (Rattus norvegicus) (O88943 whole entry, looked up): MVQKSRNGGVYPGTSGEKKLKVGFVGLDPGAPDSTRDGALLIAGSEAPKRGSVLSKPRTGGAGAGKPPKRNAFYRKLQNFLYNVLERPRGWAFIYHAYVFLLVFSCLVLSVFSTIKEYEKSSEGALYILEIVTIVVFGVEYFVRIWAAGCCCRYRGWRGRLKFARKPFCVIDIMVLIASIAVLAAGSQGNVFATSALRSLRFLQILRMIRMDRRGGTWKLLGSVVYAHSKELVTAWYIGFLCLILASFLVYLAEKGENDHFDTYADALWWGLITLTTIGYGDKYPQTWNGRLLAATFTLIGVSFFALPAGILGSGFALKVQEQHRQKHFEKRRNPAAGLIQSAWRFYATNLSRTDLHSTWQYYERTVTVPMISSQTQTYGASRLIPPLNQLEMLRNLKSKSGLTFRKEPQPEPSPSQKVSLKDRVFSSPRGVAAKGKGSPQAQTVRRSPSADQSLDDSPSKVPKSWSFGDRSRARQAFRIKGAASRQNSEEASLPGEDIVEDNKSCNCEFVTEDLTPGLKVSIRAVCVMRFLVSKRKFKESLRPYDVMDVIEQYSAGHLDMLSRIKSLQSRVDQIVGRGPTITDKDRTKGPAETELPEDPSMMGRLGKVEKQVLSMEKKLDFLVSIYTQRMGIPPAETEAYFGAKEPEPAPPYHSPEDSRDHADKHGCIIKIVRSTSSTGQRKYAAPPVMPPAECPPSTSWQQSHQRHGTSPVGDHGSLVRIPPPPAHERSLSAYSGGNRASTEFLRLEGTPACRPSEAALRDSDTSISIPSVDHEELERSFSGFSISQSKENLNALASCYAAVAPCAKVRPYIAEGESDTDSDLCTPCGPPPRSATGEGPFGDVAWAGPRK

Structure (SMILES) | outcome | potentiation
CN1CCN(C(=O)/C(=C/c2ccccc2)c2ccccc2)CC1 | inactive | 
CC(OC(=O)CCCNC(=O)c1ccc(Cl)cc1)C(=O)N(C)Cc1ccccc1 (stereo not given) | inactive | 
Cc1ccc2cc(CN(C(=O)c3ccco3)c3ccccc3C)c(=O)[nH]c2c1 | inactive | 
COc1ccc(C(=O)NC(=S)NNC(=O)c2ccc3ccccc3n2)cc1 |  | 160% (active)
CC(C)(C)C(=O)NC(=S)NNC(=O)c1ccc(Cl)cc1Cl |  | 171% (active)
Fc1ccc2nc(Nc3nc4c(F)cccc4s3)sc2c1 |  | 180% (active)
Clc1ccc(-c2csc(N3CCc4ccccc4C3)n2)cc1 | inactive | 
CCN(Cc1cc2cc(OC)ccc2[nH]c1=O)C(=O)c1ccncc1 | inactive | 
Cc1ccc(NC(=S)N/N=C2/CCCCc3ccccc32)cc1 |  | 484% (active)
Cc1ccc(C(=O)Nc2nc3ccccc3c(=O)s2)cc1 |  | 216% (active)
Cc1cc(C)n(CC(=O)N2CCCC(N3CCN(c4ccccc4C)CC3)C2)n1 (stereo not given) |  | 206% (active)
CN(Cc1cn[nH]c1-c1ccc2c(c1)OCO2)C1CCOCC1 | inactive | 
COc1ccc(C)cc1NC(=O)C(=O)NNC(=O)c1ccco1 |  | 363% (active)
CCCOc1ccc(CN(CCC#N)C(=S)NC(=O)c2ccccc2)cc1 |  | 303% (active)
CC12CCC(C/C1=N\N=C1\NC(=O)/C(=C\c3ccc(Cl)cc3)S1)C2(C)C (stereo not given) |  | 204% (active)
Cc1cc(NC(c2cccnc2)c2c(C)[nH]c3ccccc23)no1 (stereo not given) | inactive | 
CCOc1cc(CNCCCN2CCOCC2)ccc1OCC(=O)NC(C)(C)C | inactive | 
Cc1[nH]n(-c2cccc3ccccc23)c(=O)c1/C=N/c1sc2c(c1C#N)CCC2 |  | 288% (active)
COc1ccc(CN2C(=O)C(O)(CC(=O)c3ccc4c(c3)OCO4)c3ccccc32)cc1OC (stereo not given) | inactive | 
S=c1nc[nH]c2c1cnn2-c1ccccc1 |  | 222% (active)

Structure (SMILES) | outcome | potentiation
COc1ccc(C)cc1N=Nc1ccc(O)c2ncccc12 | inactive | 
S=c1[nH]nc(-c2ccc(Cl)cc2)n1/N=C/C=C/c1ccco1 | inactive | 
COc1ccc(NC2=NC3(CCCCC3)N=C(N)N2)cc1 | inactive | 
Cc1ccccc1N(CC(=O)N/N=C/c1cc(C)n(-c2ccccc2C)c1C)S(C)(=O)=O | inactive | 
N#C/C(=C\c1ccc(-c2ccccc2[N+](=O)[O-])o1)C(=O)Nc1nc(-c2cccs2)cs1 |  | 224% (active)
CCOc1ccc(N=Nc2ccc(O)c3ncccc23)cc1 | inactive | 
COC(=O)c1c(NC(=S)Nc2ccccc2Cl)sc(C)c1C | inactive | 
CN1CCN(C=Nc2nc3ccccc3nc2N2CCCC2)CC1 | inactive | 
CC1CCN(C(=S)NC(=O)c2ccc(C(C)(C)C)cc2)CC1 |  | 284% (active)
Oc1c(Br)cc(Br)cc1C=Nc1cccc2ncccc12 | inactive | 
CSc1nc(Nc2ccc(Cl)cc2)c(C#N)c(=O)[nH]1 | inactive | 
CSc1nc(-c2ccccc2)[nH]c(=S)c1C(C)=O |  | 474% (active)
COc1ccccc1C(=O)OCC(=O)Nc1ccc(Cl)cn1 | inactive | 
O=Cc1c(F)cccc1N1CCCC1 |  | 150% (active)
CCC(C)c1ccccc1OCCCNC1CCCC1 (stereo not given) | inactive | 
Cc1cccc(C(=O)NC(=S)N2CCc3ccccc3C2)c1 |  | 256% (active)
O=c1c2cc(Cl)cc(Cl)c2nc2n1CCC2 | inactive | 
COc1ccc(NS(=O)(=O)c2ccc(N/N=C(\C)c3ccncc3)c([N+](=O)[O-])c2)cc1 | inactive | 
CCOc1ccc(CCNC(=O)CSc2nc3ncc(Cl)cc3[nH]2)cc1OCC | inactive | 
O=C(CN1CCOCC1)N1CCN(c2nnc(-c3ccccc3)c3ccccc23)CC1 | inactive | 

These molecules were tested against Potassium voltage-gated channel subfamily KQT member 1 (Homo sapiens) (UniProt P51787) (assay: KCNQ1 activators by electrophysiology – IonWorks patch clamp, KCNQ1-CHO cells, orthogonal assay for KCNQ1 potentiator project, confirmation (AID 493184;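 active = current rise at least 3 SD above the untreated control mean in each of two repeat wells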)). Settings: automated patch clamp current, at 10 µM; hits give high values.
Sequence of Potassium voltage-gated channel subfamily KQT member 1 (Homo sapiens) (P51787 whole entry, looked up): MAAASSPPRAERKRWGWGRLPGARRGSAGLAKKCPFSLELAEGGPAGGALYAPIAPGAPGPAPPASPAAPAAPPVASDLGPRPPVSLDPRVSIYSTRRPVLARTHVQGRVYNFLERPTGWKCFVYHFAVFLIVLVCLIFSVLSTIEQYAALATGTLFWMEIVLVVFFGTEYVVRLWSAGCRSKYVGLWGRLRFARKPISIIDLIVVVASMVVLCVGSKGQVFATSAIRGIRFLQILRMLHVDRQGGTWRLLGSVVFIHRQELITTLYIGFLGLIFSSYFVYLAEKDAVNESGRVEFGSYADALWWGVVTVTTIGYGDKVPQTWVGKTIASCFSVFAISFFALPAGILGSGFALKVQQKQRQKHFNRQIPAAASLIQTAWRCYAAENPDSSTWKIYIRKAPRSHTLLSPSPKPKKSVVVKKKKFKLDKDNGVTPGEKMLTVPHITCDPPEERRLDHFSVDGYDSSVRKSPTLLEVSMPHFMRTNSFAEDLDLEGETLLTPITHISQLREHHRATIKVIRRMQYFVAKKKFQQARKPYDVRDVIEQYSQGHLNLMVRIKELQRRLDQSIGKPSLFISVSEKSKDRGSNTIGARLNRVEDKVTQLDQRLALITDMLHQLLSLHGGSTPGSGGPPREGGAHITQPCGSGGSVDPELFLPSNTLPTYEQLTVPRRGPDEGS
Summary of the method: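 Material: KCNQ1-expressing CHO cells; doses: 10 µM final, single point; probe or stimulus: voltage step from -90 mV holding to +40 mV, 2,000 ms; signal: automated voltage clamp, amphotericin B perforated patch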

Structure (SMILES) | outcome
CN1CCN(C(=O)/C(=C/c2ccccc2)c2ccccc2)CC1 | inactive
CC(OC(=O)CCCNC(=O)c1ccc(Cl)cc1)C(=O)N(C)Cc1ccccc1 (stereo not given) | inactive
Cc1ccc2cc(CN(C(=O)c3ccco3)c3ccccc3C)c(=O)[nH]c2c1 | inactive
COc1ccc(C(=O)NC(=S)NNC(=O)c2ccc3ccccc3n2)cc1 | inactive
CC(C)(C)C(=O)NC(=S)NNC(=O)c1ccc(Cl)cc1Cl | inactive
Fc1ccc2nc(Nc3nc4c(F)cccc4s3)sc2c1 | inactive
Clc1ccc(-c2csc(N3CCc4ccccc4C3)n2)cc1 | inactive
CCN(Cc1cc2cc(OC)ccc2[nH]c1=O)C(=O)c1ccncc1 | inactive
Cc1ccc(NC(=S)N/N=C2/CCCCc3ccccc32)cc1 | inactive
Cc1ccc(C(=O)Nc2nc3ccccc3c(=O)s2)cc1 | inactive
Cc1cc(C)n(CC(=O)N2CCCC(N3CCN(c4ccccc4C)CC3)C2)n1 (stereo not given) | inactive
CN(Cc1cn[nH]c1-c1ccc2c(c1)OCO2)C1CCOCC1 | inactive
COc1ccc(C)cc1NC(=O)C(=O)NNC(=O)c1ccco1 | inactive
CCCOc1ccc(CN(CCC#N)C(=S)NC(=O)c2ccccc2)cc1 | inactive
CC12CCC(C/C1=N\N=C1\NC(=O)/C(=C\c3ccc(Cl)cc3)S1)C2(C)C (stereo not given) | inactive
Cc1cc(NC(c2cccnc2)c2c(C)[nH]c3ccccc23)no1 (stereo not given) | inactive
CCOc1cc(CNCCCN2CCOCC2)ccc1OCC(=O)NC(C)(C)C | inactive
Cc1[nH]n(-c2cccc3ccccc23)c(=O)c1/C=N/c1sc2c(c1C#N)CCC2 | inactive
COc1ccc(CN2C(=O)C(O)(CC(=O)c3ccc4c(c3)OCO4)c3ccccc32)cc1OC (stereo not given) | inactive
S=c1nc[nH]c2c1cnn2-c1ccccc1 | inactive

Structure (SMILES) | outcome
COc1ccc(C)cc1N=Nc1ccc(O)c2ncccc12 | inactive
S=c1[nH]nc(-c2ccc(Cl)cc2)n1/N=C/C=C/c1ccco1 | inactive
COc1ccc(NC2=NC3(CCCCC3)N=C(N)N2)cc1 | inactive
Cc1ccccc1N(CC(=O)N/N=C/c1cc(C)n(-c2ccccc2C)c1C)S(C)(=O)=O | inactive
N#C/C(=C\c1ccc(-c2ccccc2[N+](=O)[O-])o1)C(=O)Nc1nc(-c2cccs2)cs1 | inactive
CCOc1ccc(N=Nc2ccc(O)c3ncccc23)cc1 | inactive
COC(=O)c1c(NC(=S)Nc2ccccc2Cl)sc(C)c1C | inactive
CN1CCN(C=Nc2nc3ccccc3nc2N2CCCC2)CC1 | inactive
CC1CCN(C(=S)NC(=O)c2ccc(C(C)(C)C)cc2)CC1 | inactive
Oc1c(Br)cc(Br)cc1C=Nc1cccc2ncccc12 | inactive
CSc1nc(Nc2ccc(Cl)cc2)c(C#N)c(=O)[nH]1 | inactive
CSc1nc(-c2ccccc2)[nH]c(=S)c1C(C)=O | inactive
COc1ccccc1C(=O)OCC(=O)Nc1ccc(Cl)cn1 | inactive
O=Cc1c(F)cccc1N1CCCC1 | inactive
CCC(C)c1ccccc1OCCCNC1CCCC1 (stereo not given) | inactive
Cc1cccc(C(=O)NC(=S)N2CCc3ccccc3C2)c1 | inactive
O=c1c2cc(Cl)cc(Cl)c2nc2n1CCC2 | inactive
COc1ccc(NS(=O)(=O)c2ccc(N/N=C(\C)c3ccncc3)c([N+](=O)[O-])c2)cc1 | inactive
CCOc1ccc(CCNC(=O)CSc2nc3ncc(Cl)cc3[nH]2)cc1OCC | inactive
O=C(CN1CCOCC1)N1CCN(c2nnc(-c3ccccc3)c3ccccc23)CC1 | inactive
